Source: paper PMC3781598 (Pharmaceutical research, 2013)

Key:
CYP2D6 = CYP2D6 (Homo sapiens, UniProt P10635); assay: Metabolic stability phenotyping with recombinantly expressed CYPs; type: in vitro ADME; details: recombinant CYP2D6, pH 7.4
In short: (§1)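 Each recombinant human CYP at 100 pmol/ml with 1 μM test compound in potassium phosphate pH 7.4, 3.33 mM MgCl2. Prewarmed 10 min at 37 °C, then started with NADPH regenerating system; no-NADPH buffer controls. Aliquots at 0–45 min quenched in methanol with buspirone internal standard. MS peak-area ratios gave ln(ratio)-vs-time slope, converted to T1/2. Duplicates.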

[1] = Metabolic stability in wild type mouse lung microsomes; type: in vitro ADME; details: pH 7.4
In short: (§2)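 Microsomes from B6 Cyp2a(4/5)bgs-null (CYP2A/CYP2B knockout) or side-by-side wild-type mouse lung and liver, at 0.1 mg protein/ml. Buffer was 50 mM potassium phosphate pH 7.4, 3 mM MgCl2, 1 mM EDTA. […] Parent loss by LC/MS/MS. Single-exponential kel converted to T1/2; CLint = kel × volume/mg protein.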

[2] = Metabolic stability in knockout mouse liver microsomes; type: in vitro ADME
In short: as §2

human CYP2A13 [3] = molecular target: T1, human CYP2A13 (Homo sapiens, UniProt Q16696); assay: Spectral ligand binding assay; details: for Spectral shift type 2A13: UV/Vis difference spectra
T1 sequence (Q16696 25-494): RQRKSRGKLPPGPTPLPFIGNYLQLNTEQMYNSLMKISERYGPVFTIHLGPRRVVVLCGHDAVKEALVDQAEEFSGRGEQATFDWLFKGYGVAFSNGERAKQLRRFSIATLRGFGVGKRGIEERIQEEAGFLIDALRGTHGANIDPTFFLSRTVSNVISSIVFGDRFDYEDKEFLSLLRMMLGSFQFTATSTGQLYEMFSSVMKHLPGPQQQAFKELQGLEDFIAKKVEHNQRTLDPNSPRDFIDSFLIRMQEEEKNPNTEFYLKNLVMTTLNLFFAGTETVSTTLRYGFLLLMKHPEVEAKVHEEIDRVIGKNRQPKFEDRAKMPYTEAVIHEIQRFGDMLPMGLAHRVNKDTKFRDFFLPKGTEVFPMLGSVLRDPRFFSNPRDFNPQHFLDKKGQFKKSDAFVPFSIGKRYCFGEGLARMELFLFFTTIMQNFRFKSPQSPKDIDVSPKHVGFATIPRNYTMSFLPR

[4] = Metabolic stability in liver microsomes; type: in vitro ADME, male Sprague-Dawley rat; details: for half-life at 1 μM / microsomal CLint at 1 μM: male, Sprague-Dawley, rat, liver microsomes, pH 7.4; for Percent Loss of Substrate: rat liver microsomes, 1 μM, 20-minute incubation
In short: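 Pooled liver or lung microsomes (male B6C2F1 mouse, male Sprague-Dawley rat, human) at 1.0 mg protein/ml in 50 mM potassium phosphate pH 7.4, 3 mM MgCl2, 1 mM EDTA. […] Stopped at 0, 5, 10, 20 min with acetonitrile containing antipyrene, then LC/MS/MS. Single-exponential kel gave T1/2. CLint = kel × incubation volume/mg protein.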

[5] = Metabolic stability in knockout mouse lung microsomes; type: in vitro ADME
In short: as §2

[6] = Metabolic stability in wild type mouse liver microsomes; type: in vitro ADME; details: pH 7.4
In short: as §2

genetic toxicity = assay: Ames test; type: cell-based; details: compound concentrations 5-100 μM
CYP2A6 / CYP2A13 = assay: Coumarin metabolism assay; details: human, pH 7.4, probe coumarin (7-hydroxylation), Selectivity Ki (2A6)/ Ki (2A13), ratio of the CYP2A6 value to the CYP2A13 value
human CYP2A13 [7] = molecular target: T2, human CYP2A13 (Homo sapiens, UniProt Q16696); assay: Coumarin metabolism assay
T2 sequence (Q16696 with tags, fused parts or gaps limits assumed): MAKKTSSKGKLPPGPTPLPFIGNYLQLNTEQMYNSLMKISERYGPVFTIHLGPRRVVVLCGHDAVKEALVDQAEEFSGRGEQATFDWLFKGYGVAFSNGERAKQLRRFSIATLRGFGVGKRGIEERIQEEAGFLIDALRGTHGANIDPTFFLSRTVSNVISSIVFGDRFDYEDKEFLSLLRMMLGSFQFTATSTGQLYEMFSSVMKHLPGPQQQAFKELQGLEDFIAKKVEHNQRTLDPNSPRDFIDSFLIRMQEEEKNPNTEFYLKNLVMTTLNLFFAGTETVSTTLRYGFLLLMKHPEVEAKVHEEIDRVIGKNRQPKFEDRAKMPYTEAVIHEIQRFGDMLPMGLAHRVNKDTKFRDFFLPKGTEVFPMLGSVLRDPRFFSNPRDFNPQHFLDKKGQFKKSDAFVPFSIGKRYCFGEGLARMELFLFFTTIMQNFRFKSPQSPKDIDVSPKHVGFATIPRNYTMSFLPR

CYP2C8 = molecular target: T3, CYP2C8 (Homo sapiens, UniProt P10632); assay: Metabolic stability phenotyping with recombinantly expressed CYPs; type: in vitro ADME; details: recombinant CYP2C8, pH 7.4
T3 sequence (P10632 1-490): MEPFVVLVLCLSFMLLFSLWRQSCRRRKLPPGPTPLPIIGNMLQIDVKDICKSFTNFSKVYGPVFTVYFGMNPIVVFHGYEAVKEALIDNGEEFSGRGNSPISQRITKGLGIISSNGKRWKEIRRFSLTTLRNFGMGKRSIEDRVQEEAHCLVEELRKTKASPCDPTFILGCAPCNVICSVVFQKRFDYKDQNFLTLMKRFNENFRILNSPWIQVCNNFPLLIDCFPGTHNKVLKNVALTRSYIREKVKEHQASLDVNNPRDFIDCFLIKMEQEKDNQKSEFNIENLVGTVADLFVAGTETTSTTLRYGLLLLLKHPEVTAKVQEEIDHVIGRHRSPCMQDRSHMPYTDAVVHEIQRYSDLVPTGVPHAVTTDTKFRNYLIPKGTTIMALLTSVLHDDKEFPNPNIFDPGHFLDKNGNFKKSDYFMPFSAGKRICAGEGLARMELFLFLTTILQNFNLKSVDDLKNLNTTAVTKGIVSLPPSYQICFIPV
In short: as §1

[8] = B6 Cyp2a(4/5)bgs-Null, mouse, liver microsomes from knockout mice, pH 7.4
[9] = Kd 2A13, spectral titration, ≥ = minimal Kd value
[10] = B6 Cyp2a(4/5)bgs-Null, mouse, lung microsomes from knockout mice, pH 7.4

Sequence of CYP2D6 (P10635 whole entry): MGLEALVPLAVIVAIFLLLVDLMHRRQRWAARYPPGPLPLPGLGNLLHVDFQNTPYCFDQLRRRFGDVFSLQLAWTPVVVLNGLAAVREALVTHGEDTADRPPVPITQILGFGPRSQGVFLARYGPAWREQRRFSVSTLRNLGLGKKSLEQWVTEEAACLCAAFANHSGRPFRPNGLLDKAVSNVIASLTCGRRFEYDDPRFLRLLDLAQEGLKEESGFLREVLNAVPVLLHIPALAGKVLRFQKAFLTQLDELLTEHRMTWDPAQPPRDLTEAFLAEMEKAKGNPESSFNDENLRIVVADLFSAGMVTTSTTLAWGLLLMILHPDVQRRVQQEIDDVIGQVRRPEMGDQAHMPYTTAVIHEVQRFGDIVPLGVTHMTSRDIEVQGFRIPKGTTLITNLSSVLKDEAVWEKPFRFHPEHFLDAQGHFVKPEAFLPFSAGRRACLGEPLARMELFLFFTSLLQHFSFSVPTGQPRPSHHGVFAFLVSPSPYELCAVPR

SMILES | half-life at 1 μM (CYP2D6) | Kd (human CYP2A13 [3]; [9]) | Spectral shift type 2A13 (human CYP2A13 [3]) | half-life at 1 μM [4] | microsomal CLint at 1 μM [4] | Percent Loss of Substrate [4] | Ames test revertants (genetic toxicity) | selectivity ratio at 10 min (CYP2A6 / CYP2A13) | Ki (human CYP2A13 [7]) | half-life at 1 μM (CYP2C8) | other results
Fc1cccc(Cl)c1CN1CCOCC1 [Compound 7, 4-(2-chloro-6-fluorobenzyl)morpholine] | 1.3 h | 5.2 µM | I | 4 min | 173 µL/min/mg | 97.3% | few or no revertants | 7.5 | 38.1 µM | 0.85 h | half-life at 1 μM [1]: 2.07 h; microsomal CLint at 1 μM [1]: 55.7 µL/min/mg; increase in metabolic stability, transgenic vs wild type liver microsomes ([2]; 0.1 mg/ml protein): 1.7 fold; half-life at 1 μM [2, 8]: 2.12 h; microsomal CLint at 1 μM [2, 8]: 54.8 µL/min/mg; Kd (human CYP2A13 [3]; Kd CYP2A13, follow-up titration of HTS hit, Figure 1D): ~2 µM; increase in metabolic stability, transgenic vs wild type lung microsomes ([5]; 0.1 mg/ml protein): 5 fold; half-life at 1 μM [5, 10]: 11.2 h; microsomal CLint at 1 μM [5, 10]: 10.4 µL/min/mg; half-life at 1 μM [6]: 1.22 h; microsomal CLint at 1 μM [6]: 95.3 µL/min/mg
Clc1ccccc1CN1CCOCC1 [Compound 3, 4-(2-chlorobenzyl)morpholine] | 1.02 h | 5.9 ± 3.4 µM | I | 4.7 min | 149 µL/min/mg | 96.7% | few or no revertants | ≥ 25 | 39.7 ± 4.3 µM | 1.03 h | –
